Results as given in ChEMBL document CHEMBL3997797 (J Med Chem, 2017).

Tests used:
CES2 (cocaine esterase) [1] = biological target: T1, CES2 (cocaine esterase) (Homo sapiens, UniProt O00748); assay: Inhibition of human intestinal CES2 expressed in baculovirus infected sf9 cells at 10 uM using o-nitrophenyl acetate as substrate monitored at 15 secs interval for 5 mins relative to control; details: probe o-nitrophenyl acetate
T1 sequence (O00748 whole entry): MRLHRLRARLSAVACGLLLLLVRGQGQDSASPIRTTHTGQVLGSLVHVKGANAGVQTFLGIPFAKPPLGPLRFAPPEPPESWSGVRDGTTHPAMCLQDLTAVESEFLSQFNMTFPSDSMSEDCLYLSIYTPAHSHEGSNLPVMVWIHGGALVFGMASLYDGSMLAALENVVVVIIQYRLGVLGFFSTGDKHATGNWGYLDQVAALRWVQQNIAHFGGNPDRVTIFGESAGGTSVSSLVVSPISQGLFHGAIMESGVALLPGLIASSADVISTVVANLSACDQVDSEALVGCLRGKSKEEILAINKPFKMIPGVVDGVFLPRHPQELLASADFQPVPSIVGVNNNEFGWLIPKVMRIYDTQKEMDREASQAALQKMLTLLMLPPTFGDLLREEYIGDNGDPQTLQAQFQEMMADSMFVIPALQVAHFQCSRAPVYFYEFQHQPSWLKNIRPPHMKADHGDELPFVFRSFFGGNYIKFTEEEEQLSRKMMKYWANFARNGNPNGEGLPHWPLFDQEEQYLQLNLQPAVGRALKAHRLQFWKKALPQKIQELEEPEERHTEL

Liver carboxylesterase 1 [2] = biological target: T2, Liver carboxylesterase 1 (Homo sapiens, UniProt P23141); assay: Inhibition of human liver CES1 expressed in baculovirus infected sf9 cells using o-nitrophenyl acetate as substrate monitored at 15 secs interval for 5 mins
T2 sequence (P23141 whole entry): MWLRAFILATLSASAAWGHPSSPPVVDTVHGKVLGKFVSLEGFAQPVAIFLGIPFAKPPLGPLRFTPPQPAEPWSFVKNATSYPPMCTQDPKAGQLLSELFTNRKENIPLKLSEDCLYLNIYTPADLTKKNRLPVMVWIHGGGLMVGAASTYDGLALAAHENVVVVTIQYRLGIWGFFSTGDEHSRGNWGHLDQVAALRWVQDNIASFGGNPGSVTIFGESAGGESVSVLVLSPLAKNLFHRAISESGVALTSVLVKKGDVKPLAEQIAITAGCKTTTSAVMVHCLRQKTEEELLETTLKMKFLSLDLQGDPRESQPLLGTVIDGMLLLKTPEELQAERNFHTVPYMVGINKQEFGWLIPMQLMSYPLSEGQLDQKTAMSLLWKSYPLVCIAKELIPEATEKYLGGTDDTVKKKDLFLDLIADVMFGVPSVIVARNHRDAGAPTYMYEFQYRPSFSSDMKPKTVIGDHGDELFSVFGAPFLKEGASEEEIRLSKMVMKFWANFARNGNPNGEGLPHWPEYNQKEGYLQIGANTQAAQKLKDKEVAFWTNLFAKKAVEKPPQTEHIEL
Outline: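 Purified hCE1 secreted from baculovirus-infected Sf9 cells, isolated from serum-free medium by preparative isoelectric focusing and chromatography. o-NPA hydrolysis measured with at least 8 inhibitor concentrations, each point in quadruplicate. Fractional inhibition fitted to a general partial-inhibition model (α 0 to ∞, β 0 to 1). The best model was chosen by r2 and Akaike's information criterion, and Ki was calculated from that model.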

Liver carboxylesterase 1 [3] = biological target: T2, Liver carboxylesterase 1; assay: Inhibition of human liver CES1 expressed in baculovirus infected sf9 cells using oseltamivir as substrate
CES2 (cocaine esterase) [4] = biological target: T1, CES2 (cocaine esterase); assay: Inhibition of human intestinal CES2 expressed in U373MG cells assessed as 7-ethyl-10-hydroxycamptothecin formation at 5 uM using irinotecan as substrate preincubated for 1 hr followed by substrate addition measured after 5 mins by HPLC method relative to control; format: cell-based; set-up: scale not given: the % may be the effect or the level left; details: U373MG cells expressing human intestinal CES2, probe irinotecan, read-out: Activity
[5] = biological target: Acetylcholinesterase (Homo sapiens) (UniProt P22303); assay: Inhibition of human AChE at 10 uM using acetylthiocholine as substrate by spectrophotometric method relative to control
[6] = biological target: T3, CES1 (liver carboxylesterase 1) (Homo sapiens, UniProt P23141); assay: Inhibition of human liver CES1 expressed in U373MG cells assessed as oseltamivir carboxylate formation at 5 uM using oseltamivir as substrate preincubated for 30 mins followed by compound washout and subsequent compound/substrate addition measured after 30 mins by UPLC-MS method relative to control; format: cell-based; set-up: scale not given: the % may be the effect or the level left; details: U373MG cells expressing human liver CES1, probe oseltamivir, read-out: Activity
T3 sequence (P23141 whole entry): T2 sequence (P23141 whole entry)
Outline: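 U373MG cells expressing hCE1 (1 x 10^5/well) attached overnight. They were pretreated 30 min with 5 µM inhibitor, then media was replaced with fresh media containing 20 µM oseltamivir plus 5 µM inhibitor for 30 min. Media was mixed with an equal volume of acetonitrile and metabolites were quantified by UPLC-MS. Run in duplicate with DMSO control.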

[7] = biological target: T3, CES1 (liver carboxylesterase 1); assay: Inhibition of human liver CES1 expressed in baculovirus infected sf9 cells at 10 uM using o-nitrophenyl acetate as substrate monitored at 15 secs interval for 5 mins relative to control; details: probe o-nitrophenyl acetate
Outline: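 Purified secreted hCE1 from Sf9 culture medium, isolated by isoelectric focusing and chromatography. Inhibitor tested at a single concentration of 10 µM against o-NPA hydrolysis. Read-out is percent inhibition.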

[8] = Drug metabolism in DMSO/sodium phosphate buffer assessed as tautomerization at pH 3 to 11 by UV-spectroscopic method; format: physicochemical
Outline: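 UV absorbance spectra recorded in aqueous 20% DMSO:80% 200 mM sodium phosphate buffer across a range of pH values to follow tautomeric form.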

U373 MG [9] = assay: Growth inhibition of human U373MG cells after 72 hrs; format: cell-based, U-373MG ATCC
U373 MG [10] = assay: Cytotoxicity against human U373MG cells assessed as cell viability after 30 mins relative to control; format: cell-based; details: u-373mg atcc, 0.5 h
Homo sapiens = species on record: Homo sapiens; assay: Selectivity ratio of Ki for human intestinal CES2 to Ki for human liver CES1
Cocaine esterase = biological target: T4, Cocaine esterase (Homo sapiens, UniProt O00748); assay: Inhibition of human intestinal CES2 expressed in baculovirus infected sf9 cells using o-nitrophenyl acetate as substrate monitored at 15 secs interval for 5 mins
T4 sequence (O00748 whole entry): T1 sequence (O00748 whole entry)

Acetylcholinesterase (Homo sapiens), sequence (P22303 whole entry): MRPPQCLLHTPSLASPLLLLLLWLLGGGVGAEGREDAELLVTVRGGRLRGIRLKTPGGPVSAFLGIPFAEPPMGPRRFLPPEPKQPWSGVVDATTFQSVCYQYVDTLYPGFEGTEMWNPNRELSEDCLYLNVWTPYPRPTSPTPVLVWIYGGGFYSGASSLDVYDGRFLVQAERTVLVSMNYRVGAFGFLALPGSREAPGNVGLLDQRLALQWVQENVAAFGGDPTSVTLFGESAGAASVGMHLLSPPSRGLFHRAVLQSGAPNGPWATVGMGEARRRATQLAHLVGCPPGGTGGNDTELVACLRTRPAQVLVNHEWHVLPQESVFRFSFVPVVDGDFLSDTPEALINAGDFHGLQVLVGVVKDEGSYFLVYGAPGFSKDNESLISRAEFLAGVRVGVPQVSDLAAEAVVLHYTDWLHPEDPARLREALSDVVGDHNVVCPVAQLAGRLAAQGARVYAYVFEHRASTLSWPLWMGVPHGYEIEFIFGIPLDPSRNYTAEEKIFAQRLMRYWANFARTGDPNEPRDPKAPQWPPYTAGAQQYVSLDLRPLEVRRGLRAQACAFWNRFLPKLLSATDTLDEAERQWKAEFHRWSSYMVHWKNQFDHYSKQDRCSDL

SMILES	inhibition at 5 min, 10 µM (CES2 (cocaine esterase) [1])	Ki (Liver carboxylesterase 1 [2])	Ki (Liver carboxylesterase 1 [3])	activity at 5 min, 5 µM (CES2 (cocaine esterase) [4])	inhibition [5]	activity at 0.5 h, 5 µM [6]	inhibition at 5 min, 10 µM [7]	Drug metabolism [8]	IC50 (U373 MG [9])	Activity (U373 MG [10])	Ratio Ki (Homo sapiens)	Ki (Cocaine esterase)
COc1ccc(N(C)C2=CC(=O)C(=O)c3ccccc32)cc1	7%	81.6 nM	17.7 nM	77%	1%	6%	–	–	–	–	–	–
CN(C1=CC(=O)C(=O)c2ccccc21)c1ccc(Cl)cc1	30%	19.2 nM	12.9 nM	91%	4%	5%	–	–	–	–	–	–
O=C1C=C(Nc2ccc(Br)cc2)c2ccccc2C1=O	12%	–	–	–	16%	–	26%	–	–	–	–	–
O=C1C=C(Oc2ccc(F)cc2)c2ccccc2C1=O	–	45.3 nM	–	–	22%	25%	–	Metabolite_Notdetected	–	–	–	–
O=C1C=C(Oc2ccccc2)c2ccccc2C1=O	–	23.8 nM	–	–	11%	19%	–	Metabolite_Notdetected	–	–	–	–
CN(C1=CC(=O)C(=O)c2ccccc21)c1ccc(F)cc1	19%	163 nM	37.6 nM	92%	1%	1%	–	Metabolite_Notdetected	3900 nM	96%	–	–
Cc1ccc(OC2=CC(=O)C(=O)c3ccccc32)cc1	–	4.44 nM	–	–	8%	13%	–	–	–	–	–	–
O=C1C=C(Nc2ccc(F)cc2)c2ccccc2C1=O	14%	–	–	–	21%	–	40%	–	–	–	–	–
CN(C1=CC(=O)C(=O)c2ccccc21)c1ccccc1	33%	90 nM	32.1 nM	77%	3%	8%	–	Metabolite_Notdetected	12800 nM	99%	–	–
O=C1C=C(Nc2ccc(Cl)cc2)c2ccccc2C1=O	22%	–	–	–	23%	–	33%	–	–	–	–	–
O=C1C=C(Oc2ccc(Br)cc2)c2ccccc2C1=O	–	14.3 nM	–	–	26%	47%	–	–	–	–	–	–
COc1ccc(NC2=CC(=O)C(=O)c3ccccc32)cc1	12%	–	–	–	5%	–	26%	–	–	–	–	–
O=C1C=C(Nc2ccccc2)c2ccccc2C1=O	12%	–	–	–	5%	–	30%	Metabolite_Detected	–	–	–	–
COc1ccc(OC2=CC(=O)C(=O)c3ccccc32)cc1	–	17.8 nM	–	–	18%	14%	–	–	–	–	–	–
Cc1ccc(NC2=CC(=O)C(=O)c3ccccc32)cc1	15%	–	–	–	17%	–	44%	–	–	–	–	–
O=C1C=C(Oc2ccc(Cl)cc2)c2ccccc2C1=O	–	18.9 nM	–	–	31%	20%	–	–	–	–	–	–
CN(C1=CC(=O)C(=O)c2ccccc21)c1ccc(Br)cc1	–	16.1 nM	17.2 nM	89%	12%	19%	–	–	–	–	4 to 11	1840 nM
O=C1C=C(Oc2ccc(I)cc2)c2ccccc2C1=O	–	4.7 nM	–	–	25%	–	–	–	–	–	–	–
CC1(C)CCC2=C(O1)c1ccccc1C(=O)C2=O [LAPACHONE]	–	1220 nM	–	–	10%	12%	–	–	–	–	–	–
CN(C1=CC(=O)C(=O)c2ccccc21)c1ccc(I)cc1	83%	400 to 408 nM	148 nM	–	31%	–	–	–	–	–	4 to 11	284 nM
O=C1C=C(Nc2ccc(I)cc2)c2ccccc2C1=O	10%	–	–	–	16%	–	41%	–	–	–	–	–
Cc1ccc(N(C)C2=CC(=O)C(=O)c3ccccc32)cc1	25%	11.1 nM	4.9 nM	93%	3%	2%	–	–	4600 nM	100%	–	–
